Reference: ChEMBL document CHEMBL1125317, “3-Hydroxy-3-methylglutaryl-coenzyme A reductase inhibitors. 9. The synthesis and biological evaluation of novel simvastatin analogs” (J Med Chem, 1992)
pIC50: −log10 of the molar value.

Tests used:
[1] = system: Canis familiaris; experiment: Compound tested […] for % change of plasma cholesterol in cholestyramine-primed dogs after oral administration at 4 mg/kg; assay type: functional, Canis lupus familiaris
[2] = system: Rattus norvegicus; experiment: […] acute inhibition of [14C]cholesterol synthesis in the rat post peroral administration of the test compound at 0.45 mg/kg; assay type: functional; conditions: route oral
Outline: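 Rats given a single oral dose of 0.45 mg/kg; [14C]acetate incorporation into cholesterol measured 1 h after dosing as index of acute cholesterol synthesis inhibition.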

[3] = biological target: T1, 3-hydroxy-3-methylglutaryl-coenzyme A reductase (Homo sapiens, UniProt P04035); experiment: The compound was tested in vitro for inhibitory activity against HMG-CoA reductase
T1 sequence (P04035 whole entry): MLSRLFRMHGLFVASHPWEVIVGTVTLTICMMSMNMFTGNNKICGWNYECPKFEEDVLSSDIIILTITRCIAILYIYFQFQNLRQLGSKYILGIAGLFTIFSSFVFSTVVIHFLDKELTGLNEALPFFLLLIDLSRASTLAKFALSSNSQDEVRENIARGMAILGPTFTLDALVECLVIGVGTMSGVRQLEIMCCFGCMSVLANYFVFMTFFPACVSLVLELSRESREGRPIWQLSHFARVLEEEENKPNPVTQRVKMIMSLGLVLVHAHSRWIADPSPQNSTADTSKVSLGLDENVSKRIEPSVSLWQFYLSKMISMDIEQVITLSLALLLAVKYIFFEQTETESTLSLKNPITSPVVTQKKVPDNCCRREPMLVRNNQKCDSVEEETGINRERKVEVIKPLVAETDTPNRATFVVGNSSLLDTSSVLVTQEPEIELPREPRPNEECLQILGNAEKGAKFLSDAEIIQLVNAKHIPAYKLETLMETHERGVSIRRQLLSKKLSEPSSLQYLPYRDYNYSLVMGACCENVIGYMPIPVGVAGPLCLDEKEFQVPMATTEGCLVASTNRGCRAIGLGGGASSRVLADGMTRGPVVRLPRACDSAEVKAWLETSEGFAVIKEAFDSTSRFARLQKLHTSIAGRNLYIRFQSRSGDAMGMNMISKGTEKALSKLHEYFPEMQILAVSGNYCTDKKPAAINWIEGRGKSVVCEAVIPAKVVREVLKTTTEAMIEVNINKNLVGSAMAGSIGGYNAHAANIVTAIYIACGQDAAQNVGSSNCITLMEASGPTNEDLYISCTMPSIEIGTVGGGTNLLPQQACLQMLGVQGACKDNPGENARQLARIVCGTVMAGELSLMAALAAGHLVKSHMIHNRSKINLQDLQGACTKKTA

Row | pIC50 [3] | SMILES | Change [1] [%] | Change [2] [%]
1 |  | CCC(C)(C)C(=O)O[C@H]1C[C@@H](C)C=C2C=C[C@H](C)[C@H](CC[C@@H]3C[C@@H](O)CC(=O)O3)C21 (some centres undefined) | -60 | -65
2 |  | CC[C@H](C)C(=O)O[C@H]1C[C@@H](C)C=C2C=C[C@H](C)[C@H](CC[C@@H]3C[C@@H](O)CC(=O)O3)C21 (some centres undefined) | -42 | -55
3 |  | CCC(C)(C)C(=O)O[C@@H]1C2C(=C[C@H](C)[C@H]1[C@@H](O)c1ccccc1)C=C[C@H](C)[C@@H]2CC[C@@H]1C[C@@H](O)CC(=O)O1 (some centres undefined) | -31 | -25
4 |  | CCC(C)(C)C(=O)O[C@@H]1C2C(=C[C@H](C)[C@H]1[C@H](C)O)C=C[C@H](C)[C@@H]2CC[C@@H]1C[C@@H](O)CC(=O)O1 (some centres undefined) | -32 | -28
5 | 7.55 | CC[C@H](C)C(=O)O[C@H]1CCC=C2C=C[C@H](C)[C@H](CC[C@@H]3C[C@@H](O)CC(=O)O3)[C@H]21 [MEVASTATIN] |  | 
6 | 7.97 | CCC(C)(C)C(=O)O[C@@H]1C2C(=C[C@H](C)[C@H]1CO)C=C[C@H](C)[C@@H]2CC[C@@H]1C[C@@H](O)CC(=O)O1 (some centres undefined) | 0 | -69
7 |  | CCC(C)(C)C(=O)O[C@@H]1C2C(=C[C@H](C)[C@@H]1O)C=C[C@H](C)[C@@H]2CC[C@@H]1C[C@@H](O)CC(=O)O1 (some centres undefined) | -36 | -45
